Source: ChEMBL document CHEMBL1143388 (Bioorg Med Chem, 2009)

Key:
Mu-type opioid receptor = Mu-type opioid receptor (Rattus norvegicus, UniProt P33535); assay: Binding affinity to rat MOPR expressed in CHO cells; type: cell-based
Summary of the method: (§1)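 Competitive displacement of [3H]diprenorphine from membranes of CHO cells stably transfected with rat MOPR or mouse DOPR. Buffer: 50 mM Tris-HCl, pH 7.4, with 1 mM EGTA. Ki values were derived from inhibition curves. Each value is the mean of at least three independent experiments run in duplicate.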

[1] = target: Delta-type opioid receptor (Mus musculus, UniProt P32300); assay: Binding affinity to mouse DOPR expressed in CHO cells; type: cell-based; summary of the method: as §1
Chain of Delta-type opioid receptor (P32300 whole entry): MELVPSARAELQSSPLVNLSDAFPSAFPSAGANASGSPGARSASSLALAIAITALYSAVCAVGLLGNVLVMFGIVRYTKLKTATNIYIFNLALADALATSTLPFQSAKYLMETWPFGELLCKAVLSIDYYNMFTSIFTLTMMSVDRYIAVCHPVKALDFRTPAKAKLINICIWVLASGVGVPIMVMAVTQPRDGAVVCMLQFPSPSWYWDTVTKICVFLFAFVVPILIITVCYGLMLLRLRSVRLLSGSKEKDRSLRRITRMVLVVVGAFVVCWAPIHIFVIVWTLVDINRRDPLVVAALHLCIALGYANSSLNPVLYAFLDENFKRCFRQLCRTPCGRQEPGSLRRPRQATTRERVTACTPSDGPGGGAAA

[2] = target: T1, Kappa-type opioid receptor (Homo sapiens, UniProt P41145); assay: Agonist activity at human KOPR expressed in CHO cells assessed as enhancement of [35S]GTPgammaS binding at 10 uM relative to U50488; type: functional, cell-based
T1 sequence (P41145 whole entry): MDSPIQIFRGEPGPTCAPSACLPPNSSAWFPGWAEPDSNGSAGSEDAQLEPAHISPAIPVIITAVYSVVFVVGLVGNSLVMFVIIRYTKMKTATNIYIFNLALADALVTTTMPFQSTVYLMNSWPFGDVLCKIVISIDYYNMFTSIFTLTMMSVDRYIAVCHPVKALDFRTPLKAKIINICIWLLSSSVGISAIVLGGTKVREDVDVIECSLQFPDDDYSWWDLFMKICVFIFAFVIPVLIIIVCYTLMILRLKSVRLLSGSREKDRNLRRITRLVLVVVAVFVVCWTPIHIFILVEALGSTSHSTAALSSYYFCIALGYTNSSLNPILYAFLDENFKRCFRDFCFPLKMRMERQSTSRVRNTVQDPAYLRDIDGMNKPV

[3] = target: T1, Kappa-type opioid receptor; assay: Agonist activity at human KOPR expressed in CHO cells assessed as enhancement of [35S]GTPgammaS binding; type: functional, cell-based
[4] = target: T1, Kappa-type opioid receptor; assay: Displacement of [3H]diprenorphine from human KOPR expressed in CHO cells; type: cell-based

Chain of Mu-type opioid receptor (P33535 whole entry): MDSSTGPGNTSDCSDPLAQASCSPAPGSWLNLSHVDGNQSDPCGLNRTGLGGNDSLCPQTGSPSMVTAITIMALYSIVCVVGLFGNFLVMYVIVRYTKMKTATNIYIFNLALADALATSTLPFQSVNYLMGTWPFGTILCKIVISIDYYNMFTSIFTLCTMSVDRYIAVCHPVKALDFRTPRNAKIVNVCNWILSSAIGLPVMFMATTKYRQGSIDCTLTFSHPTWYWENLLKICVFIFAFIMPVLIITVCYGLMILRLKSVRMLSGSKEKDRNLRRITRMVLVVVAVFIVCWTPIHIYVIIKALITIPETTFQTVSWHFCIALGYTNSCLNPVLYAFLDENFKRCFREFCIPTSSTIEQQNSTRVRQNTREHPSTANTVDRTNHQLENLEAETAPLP

| Structure (SMILES) | Ki (Mu-type opioid receptor) [µM] | Ki [1] [µM] | Emax [2] [%] | EC50 [3] [µM] | Ki [4] [µM] |
| --- | --- | --- | --- | --- | --- |
| CCOC[C@@H]1C[C@]2(C)[C@H]3C(=O)[C@@H](OC(C)=O)C[C@@H](C(=O)OC)[C@]3(C)CC[C@H]2C(=O)O1 | > 1 | > 1 |  |  |  |
| COC[C@@H]1C[C@]2(C)[C@H]3C(=O)[C@@H](OC(C)=O)C[C@@H](C(=O)OC)[C@]3(C)CC[C@H]2C(=O)O1 | > 1 | > 1 | 98 |  |  |
| COC(=O)[C@@H]1C[C@H](OC(C)=O)C(=O)[C@H]2[C@@]1(C)CC[C@H]1C(=O)O[C@H]([C@H](O)c3ccco3)C[C@]21C | > 1 | > 1 | 111 |  |  |
| COC(=O)[C@@H]1C[C@H](OC(C)=O)C(=O)[C@H]2[C@@]1(C)CC[C@H]1C(=O)O[C@H](C(=O)c3cnccn3)C[C@]21C | > 1 | > 1 | 103 |  |  |
| COC(=O)[C@@H]1C[C@H](OC(C)=O)C(=O)[C@H]2[C@@]1(C)CC[C@H]1C(=O)O[C@H](C(=O)O)C[C@]21C | > 1 | > 1 | 99 | 0.167 | 0.055 |
| C=Cc1occc1[C@@H]1C[C@]2(C)[C@H]3C(=O)[C@@H](OC(C)=O)C[C@@H](C(=O)OC)[C@]3(C)CC[C@H]2C(=O)O1 | > 1 | > 1 | 120 |  |  |
| COC(=O)[C@@H]1C[C@H](OC(C)=O)C(=O)[C@H]2[C@@]1(C)CC[C@H]1C(=O)O[C@H](C(=O)c3cccs3)C[C@]21C | > 1 | > 1 | 103 |  |  |
| COC(=O)[C@@H]1C[C@H](OC(C)=O)C(=O)[C@H]2[C@@]1(C)CC[C@H]1C(=O)O[C@H](C(=O)OC(C)C)C[C@]21C | > 1 | > 1 | 94 |  |  |
| COC(=O)[C@@H]1C[C@H](OC(C)=O)C(=O)[C@H]2[C@@]1(C)CC[C@H]1C(=O)O[C@H](c3ccoc3Br)C[C@]21C | > 1 | > 1 |  |  |  |
| COC(=O)[C@@H]1C[C@H](OC(C)=O)C(=O)[C@H]2[C@@]1(C)CC[C@H]1C(=O)O[C@H](COC(C)=O)C[C@]21C | > 1 | > 1 | 113 |  |  |
| COC(=O)[C@@H]1C[C@]2(C)[C@H]3C(=O)[C@@H](OC(C)=O)C[C@@H](C(=O)OC)[C@]3(C)CC[C@H]2C(=O)O1 | > 1 | > 1 | 99 |  |  |
| CCOC(=O)[C@@H]1C[C@]2(C)[C@H]3C(=O)[C@@H](OC(C)=O)C[C@@H](C(=O)OC)[C@]3(C)CC[C@H]2C(=O)O1 | > 1 | > 1 | 94 |  |  |
